Reference: ChEMBL document CHEMBL1154746, “Anti-oxidant and anti-bacterial activities of novel N'-arylmethylidene-2-(3, 4-dimethyl-5, 5-dioxidopyrazolo[4,3-c][1,2]benzothiazin-2(4H)-yl) acetohydrazides” (2010)
Values after ≈ are worked out from the molar mass of the structure shown.

Assays:
Type in all cases: functional
[1] = Antioxidant activity assessed as superoxide radical scavenging activity measured as formazone formation by spectrophotometry relative to control; design: concentration or dose not given beside the values
Procedure, shortened: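 NADH–NBT–PMS superoxide-generating mixture in 0.1 M phosphate buffer, pH 7.4, with reagents made up in buffer. Sample was added from a 1 mM DMSO solution. The reaction ran at room temperature, and superoxide formation was followed as blue formazan absorbance at 560 nm. Lower absorbance was read as higher scavenging.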

Staphylococcus aureus = test: Antimicrobial activity against Staphylococcus aureus after 24 hrs by agar dilution technique
Procedure, shortened: (§1)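 Suspensions of E. coli, B. subtilis and Staphylococcus aureus were prepared at about 10⁵–10⁶ CFU/well, and test compounds were applied to the wells over a concentration range. MIC was taken as the lowest concentration with no apparent growth, disregarding a single colony or a faint haze from the inoculum.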

Escherichia coli = test: Antimicrobial activity against Escherichia coli after 24 hrs by agar dilution technique; procedure, shortened: as §1
Bacillus subtilis = test: Antimicrobial activity against Bacillus subtilis after 24 hrs by agar dilution technique; procedure, shortened: as §1

Row | SMILES | MIC (Staphylococcus aureus) | MIC (Escherichia coli) | MIC (Bacillus subtilis) | Activity [1]
1 | CN(C)[C@@H]1C(O)=C(C(N)=O)C(=O)[C@@]2(O)C(O)=C3C(=O)c4c(O)cccc4[C@@](C)(O)[C@H]3C[C@@H]12 [TETRACYCLINE] | 0.78 µg/mL (≈ 1.76 µM) | 0.25 µg/mL (≈ 0.563 µM) | 0.35 µg/mL (≈ 0.788 µM) | –
2 | Cc1c2c(nn1CC(=O)N/N=C/c1ccc(O)cc1O)-c1ccccc1S(=O)(=O)N2C | > 200 µg/mL | 5 µg/mL (≈ 11.3 µM) | 39 µg/mL (≈ 88.3 µM) | 98.3%
3 | Cc1c2c(nn1CC(=O)N/N=C/c1ccc(Cl)c(Cl)c1)-c1ccccc1S(=O)(=O)N2C | > 200 µg/mL | > 200 µg/mL | > 200 µg/mL | 51.5%
4 | Cc1c2c(nn1CC(=O)N/N=C/c1ccccn1)-c1ccccc1S(=O)(=O)N2C | > 200 µg/mL | 28 µg/mL (≈ 68.2 µM) | 88 µg/mL (≈ 214 µM) | 24%
5 | Cc1c2c(nn1CC(=O)N/N=C/c1ccc([N+](=O)[O-])cc1)-c1ccccc1S(=O)(=O)N2C | > 200 µg/mL | > 200 µg/mL | > 200 µg/mL | 23.7%
6 | Cc1c2c(nn1CC(=O)N/N=C/c1ccccc1Cl)-c1ccccc1S(=O)(=O)N2C | > 200 µg/mL | > 200 µg/mL | > 200 µg/mL | 44.2%
7 | Cc1c2c(nn1CC(=O)N/N=C/c1ccc(Cl)cc1Cl)-c1ccccc1S(=O)(=O)N2C | > 200 µg/mL | > 200 µg/mL | > 200 µg/mL | 48.7%
8 | Cc1c2c(nn1CC(=O)N/N=C/c1cccc([N+](=O)[O-])c1)-c1ccccc1S(=O)(=O)N2C | > 200 µg/mL | > 200 µg/mL | > 200 µg/mL | 52.2%
9 | CCCOC(=O)c1cc(O)c(O)c(O)c1 | – | – | – | 91.3%

Continued, in another order:

Row | MIC (Staphylococcus aureus) | MIC (Escherichia coli) | MIC (Bacillus subtilis) | SMILES | Activity [1]
10 | > 200 µg/mL | > 200 µg/mL | > 200 µg/mL | Cc1c2c(nn1CC(=O)N/N=C/c1ccc(F)cc1)-c1ccccc1S(=O)(=O)N2C | 17.4%
11 | > 200 µg/mL | > 200 µg/mL | > 200 µg/mL | Cc1c2c(nn1CC(=O)N/N=C/c1ccc(Cl)cc1)-c1ccccc1S(=O)(=O)N2C | 23.3%
12 | > 200 µg/mL | 27 µg/mL (≈ 65.8 µM) | 95 µg/mL (≈ 231 µM) | Cc1c2c(nn1CC(=O)N/N=C/c1cccnc1)-c1ccccc1S(=O)(=O)N2C | 25.1%
13 | > 200 µg/mL | 11 µg/mL (≈ 23.4 µM) | 47 µg/mL (≈ 100 µM) | CCOc1cc(/C=N/NC(=O)Cn2nc3c(c2C)N(C)S(=O)(=O)c2ccccc2-3)ccc1O | 71.1%
14 | > 200 µg/mL | 69 µg/mL (≈ 169 µM) | > 200 µg/mL | Cc1c2c(nn1CC(=O)N/N=C/c1ccccc1)-c1ccccc1S(=O)(=O)N2C | 33.9%
15 | > 200 µg/mL | 17 µg/mL (≈ 36.2 µM) | > 200 µg/mL | COc1ccc(/C=N/NC(=O)Cn2nc3c(c2C)N(C)S(=O)(=O)c2ccccc2-3)c(OC)c1 | 53.1%
16 | > 200 µg/mL | 23 µg/mL (≈ 52.3 µM) | 69 µg/mL (≈ 157 µM) | COc1cccc(/C=N/NC(=O)Cn2nc3c(c2C)N(C)S(=O)(=O)c2ccccc2-3)c1 | 44.9%
17 | > 200 µg/mL | > 200 µg/mL | > 200 µg/mL | Cc1c2c(nn1CC(=O)N/N=C/c1ccccc1[N+](=O)[O-])-c1ccccc1S(=O)(=O)N2C | 28.8%
18 | 55 µg/mL (≈ 132 µM) | 23 µg/mL (≈ 55.4 µM) | 77 µg/mL (≈ 185 µM) | Cc1c2c(nn1CC(=O)N/N=C/c1cccs1)-c1ccccc1S(=O)(=O)N2C | 14.6%
19 | 61 µg/mL (≈ 147 µM) | 24 µg/mL (≈ 57.8 µM) | 82 µg/mL (≈ 197 µM) | Cc1c2c(nn1CC(=O)N/N=C/c1ccsc1)-c1ccccc1S(=O)(=O)N2C | 16.5%
